# Screening data: PubChem BioAssay, Broad Institute
# IDH1 mut inh = blocks human IDH1 R132H reductase activity; O75874; diaphorase/resazurin fluorescence, 60 min; inhibition, % at 10 µM; 70,000 tested, 0.18% active; in the data active means inhibition above about 34%; inconclusive means no clear call, values can overlap the other calls; inactive means below about 11%;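 further: 0% = DMSO and 100% = no enzyme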
# KDM4C inh = blocks human GASC-1 (KDM4C) demethylase activity. Q9H3R0. GST-KDM4C 2-372, H3K9me3 peptide, LANCE TR-FRET. inhibition, % at 12.5 µM. 96,000 tested, 0.15% active;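 active means mean replicate inhibition above about 25%, with at least 55% of replicates also reaching it, limit read from the data, passing the limit was not always enough; inconclusive means only one of those two conditions met; inactive means neither condition met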
# Target sequence (Q9H3R0 2-372 limits assumed): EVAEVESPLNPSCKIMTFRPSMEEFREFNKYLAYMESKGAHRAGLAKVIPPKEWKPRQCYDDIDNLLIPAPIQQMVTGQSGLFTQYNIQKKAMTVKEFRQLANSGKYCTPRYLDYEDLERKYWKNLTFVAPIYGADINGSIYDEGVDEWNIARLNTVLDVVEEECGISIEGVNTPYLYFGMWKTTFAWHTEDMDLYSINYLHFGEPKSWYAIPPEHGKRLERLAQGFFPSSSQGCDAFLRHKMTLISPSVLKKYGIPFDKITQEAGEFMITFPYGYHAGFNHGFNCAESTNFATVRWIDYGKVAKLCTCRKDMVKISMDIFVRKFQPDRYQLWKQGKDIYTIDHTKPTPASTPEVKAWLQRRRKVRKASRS
#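 System – N-terminal GST-fused human GASC-1 (KDM4C) fragment, residues 2-372 · Input – enzyme final amount 10 nM · Technique – LANCE TR-FRET, Eu antibody, ULight-streptavidin, EDTA, ex 340 nm, em 618/671 nm · Medium – HEPES buffer, pH 7.5, plus ascorbate · Incubation – enzyme reaction 30 min, then detection 60 min, both room temperature · Reagent – H3K9me3 peptide with Fe(II)/2OG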
# T cruzi growth-1 = blocks T. cruzi growth in NIH3T3 culture. 77,000 tested, 5.9% active. T. cruzi beta-gal in NIH3T3, GalScreen luminescence, 90 h. inhibition, % at 8.34 µM;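 active means mean inhibition above about 93%, with at least 55% of replicates each passing it, limit read from the data, passing the limit was not always enough; inconclusive means only one of those two conditions holds; inactive means neither condition holds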
# T cruzi growth-2 = Trypanosoma cruzi proliferation inhibition. T. cruzi beta-gal in NIH3T3, GalScreen luminescence, 90 h. inhibition, % at 8.35 µM. 5,600 tested, 72% active. shares compounds with T cruzi growth-1;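 active means mean replicate inhibition above about 95% and at least 55% of replicates individually reaching it, limit read from the data; inconclusive means only one of the two criteria is met; inactive means neither criterion is met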
# T cruzi growth-3 = Trypanosoma cruzi proliferation inhibition; shares compounds with T cruzi growth-1; T. cruzi beta-gal in NIH3T3, GalScreen luminescence, 90 h; inhibition, % at 2.09 µM; 5,600 tested, 21% active; AID 651740;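 active means mean inhibition above about 95%, with at least 55% of replicates also reaching it, limit read from the data; inconclusive means meets just one of the two conditions; inactive means meets neither condition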;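 further: plate controls were neutral control median for no effect and positive control median for full effect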
# 3T3 cytotox = kills mouse NIH/3T3 fibroblasts; shares compounds with T cruzi growth-1; NIH/3T3 viability, CellTiter-Glo ATP luminescence, 90 h; cytotoxicity (signal decrease), % at 8.35 µM; 5,600 tested, 14% active; AID 651742;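 active means mean signal decrease across replicates above about 35% based on untreated-well scatter, with enough replicates individually passing, limit read from the data; inconclusive means no rule stated though some were filed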;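 further: 0% = median of neutral control wells and 100% = median of positive control wells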
# 3T3 cytotox 2 = NIH/3T3 (mouse) viability loss; shares compounds with T cruzi growth-1; NIH/3T3 viability, CellTiter-Glo ATP luminescence, 90 h; inhibition, % at 24.9 µM; 5,600 tested, 56% active; AID 651744;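 active means mean loss of cell viability signal at or above a set limit, and enough replicates individually reaching it; inconclusive means meets only the mean limit or only the replicate share; inactive means meets neither condition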;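 further: 0% = median of neutral control wells and 100% = median of positive control wells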
# * hit, by the source's call; ? = inconclusive; . = not tested or not shown. This is one part of a sample in which hits are shown more often than they occur.
SMILES,IDH1 mut inh,KDM4C inh,T cruzi growth-1,T cruzi growth-2,T cruzi growth-3,3T3 cytotox,3T3 cytotox 2
CNC[C@@H]1Oc2ccc(NS(=O)(=O)c3c(C)noc3C)cc2C(=O)N([C@H](C)CO)C[C@H]1C,2,-1,21,.,.,.,.
C[C@@H]1CCCCO[C@H](CN(C)S(=O)(=O)c2cn(C)cn2)[C@@H](C)CN([C@@H](C)CO)C(=O)c2cc(NS(C)(=O)=O)ccc2O1,-2,1,-51,.,.,.,.
CN1c2ccc(-c3cccc(C#N)c3)cc2[C@H]2[C@H](CCN2S(=O)(=O)c2ccccc2)[C@H]1CO,.,-3,101*,108*,82,19,26*
Cc1ccc(S(=O)(=O)c2nc(-c3ccccc3F)oc2NCC2CCCO2)cc1 (stereo not given),-1,.,.,.,.,.,.
C[C@@H]1CCCCO[C@H](CN(C)Cc2ccncc2)[C@H](C)CN([C@H](C)CO)C(=O)c2cc(NC(=O)c3ccccc3)ccc2O1,.,3,40,.,.,.,.
O=S(=O)(c1ccccc1)N1CCCCN2[C@H](C1)[C@H](c1ccc(C#Cc3cccnc3)cc1)[C@@H]2CO,.,-1,114*,105*,67,15,49*
O=C([C@H]1[C@H](CO)[C@H]2Cn3c(cccc3=O)[C@@H]1N2Cc1cccc(Cl)c1)N1CCCCC1,.,1,29,.,.,.,.
C[C@@H]1CN([C@@H](C)CO)C(=O)c2cc(NC(=O)CCCCCC(=O)Nc3ccccc3N)ccc2O[C@@H]1CN(C)C,0,0,.,.,.,.,.
Cc1cc(Cl)ccc1NC(=O)CN(c1ccc(Cl)cc1)S(C)(=O)=O,0,.,.,.,.,.,.
O=C(Nc1ccccc1)N1CCCCN2[C@@H](CO)[C@H](c3ccc(C#CC4CC4)cc3)[C@@H]2C1,.,-1,108*,89,70,?,103*
COc1ccc(CN(C)C[C@H]2Oc3ccc(NC(=O)Nc4ccc5c(c4)OCO5)cc3C(=O)N([C@@H](C)CO)C[C@@H]2C)cc1,0,3,7,.,.,.,.
C[C@@H]1CN([C@@H](C)CO)C(=O)c2cc(NC(=O)CCCN(C)C)ccc2O[C@@H](C)CCCCO[C@H]1CN(C)Cc1ccccc1,1,3,32,.,.,.,.
COc1cc([N+](=O)[O-])ccc1NC(=S)Nc1nn(Cc2ccc(Cl)cc2Cl)cc1Cl,2,.,.,.,.,.,.
CNC[C@@H]1Oc2ncc(C#CCC(C)C)cc2C(=O)N([C@H](C)CO)C[C@@H]1C,.,0,.,.,.,.,.
C/C=C/c1ccc2c(c1)O[C@@H](CN(C)C(=O)Nc1ccc(C(F)(F)F)cc1)[C@@H](C)CN([C@H](C)CO)S2(=O)=O,0,0,110*,101*,81,59*,52*
COc1ccc(S(=O)(=O)N(C)C[C@@H]2Oc3c(NS(=O)(=O)c4ccc(C)cc4)cccc3C(=O)N([C@@H](C)CO)C[C@@H]2C)cc1,.,-1,.,.,.,.,.
O=C(Nc1ccc(F)cc1)N1CCCCN2[C@H](C1)[C@H](c1ccc(C3=CCCCC3)cc1)[C@@H]2CO,.,-2,112*,106*,39,-1,86*
O=C(C[C@H]1C=C[C@@H](NC(=O)C2CC2)[C@@H](CO)O1)Nc1nccs1,0,1,121*,78,11,-15,-1
C[C@@H]1CCCCO[C@H](CN(C)CC2CCCCC2)[C@H](C)CN([C@@H](C)CO)C(=O)c2cc(NS(C)(=O)=O)ccc2O1,2,1,-42,.,.,.,.
COc1ccc(S(=O)(=O)N2CC[C@@H]3[C@@H](CO)N(C)c4ccc(-c5ccccc5F)cc4[C@@H]32)cc1,.,-6,63,.,.,.,.
C[C@@H]1CN([C@H](C)CO)C(=O)Cc2cc(NS(=O)(=O)c3ccc(F)cc3)ccc2O[C@@H]1CN(C)Cc1ccc(C(=O)O)cc1,3,2,-9,.,.,.,.
C[C@@H]1CN([C@@H](C)CO)C(=O)c2cc(NC(=O)Nc3ccc4c(c3)OCO4)ccc2O[C@@H](C)CCCCO[C@@H]1CN(C)C(=O)Cc1ccccc1,.,0,-4,.,.,.,.
Cc1ccc(S(=O)(=O)N2CC[C@@H]3[C@H]2c2cc(-c4cccc(C#N)c4)ccc2N(C)[C@H]3CO)cc1,.,2,?,104*,100*,44*,42*
C[C@@H]1CC[C@]2(C(=O)O)CC[C@]3(C(=O)O)C(=CCC4[C@@]5(C)CC[C@H](O[C@@H]6O[C@H](C)[C@H](O)[C@H](O)[C@H]6O)C(C)(C)C5CC[C@]43C)C2[C@H]1C (stereo not given in full),0,.,.,.,.,.,.
O=C(NO)c1ccc(C(=O)N/N=C/c2cccnc2Br)cc1,0,.,.,.,.,.,.
SMILES,IDH1 mut inh,KDM4C inh,T cruzi growth-1,T cruzi growth-2,T cruzi growth-3,3T3 cytotox,3T3 cytotox 2
OC[C@@H]1Nc2ccc(-c3ccccc3)cc2[C@H]2[C@@H]1CCN2Cc1ccccc1F,.,0,50,.,.,.,.
C[C@H](CO)N1C[C@H](C)[C@@H](CN(C)CC2CCCC2)Oc2ncc(C#CCc3ccccc3)cc2C1=O,-4,0,97*,101*,106*,?,104*
C[C@H](CO)N1C[C@H](C)[C@H](CN(C)C(=O)C2CCCCC2)Oc2ncc(C#CCc3ccccc3)cc2C1=O,.,2,80,.,.,.,.
C[C@@H]1CCCCO[C@@H](CN(C)C(=O)CCCN(C)C)[C@H](C)CN([C@@H](C)CO)C(=O)c2cc(N(C)C)ccc2O1,-1,3,27,.,.,.,.
C[C@H](CO)N1C[C@H](C)[C@@H](CN(C)C(=O)Nc2cc(F)ccc2F)Oc2cc(-c3cccc(C#N)c3)ccc2S1(=O)=O,-1,-2,.,.,.,.,.
COc1ccc(C(C)NC(=O)c2cc(-c3ccccn3)nc3ccc(Br)cc23)cc1OC (stereo not given),0,.,.,.,.,.,.
C[C@@H]1CCCCO[C@@H](CN(C)CC2CCCCC2)[C@@H](C)CN([C@H](C)CO)C(=O)c2cc(NC(=O)Nc3ccccc3)ccc2O1,1,-2,103*,105*,97*,13,57*
C[C@@H]1CCCCO[C@H](CN(C)Cc2ccc3c(c2)OCO3)[C@H](C)CN([C@H](C)CO)C(=O)c2cc(NC(=O)Nc3ccccc3)ccc2O1,.,5,114*,?,103*,10,104*
C[C@@H]1CCCCO[C@H](CN(C)S(=O)(=O)c2cccs2)[C@@H](C)CN([C@H](C)CO)C(=O)c2cc(NC(=O)Nc3ccc4c(c3)OCO4)ccc2O1,1,.,33,.,.,.,.
